# Source: PubChem BioAssay (Sanford-Burnham Center for Chemical Genomics)
# PMI act – activators of human phosphomannose isomerase. P34949. purified human PMI, coupled resazurin fluorescence, 20 min; active compounds read high; 1 = vehicle control, 0 substrate-free wells. activation factor at 20 µM. actives 0.005% (n = 190,000). AID 1214;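 active means activation factor of 2 or more at 20 µM, relative to plate controls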
# Target sequence (P34949 whole entry, looked up): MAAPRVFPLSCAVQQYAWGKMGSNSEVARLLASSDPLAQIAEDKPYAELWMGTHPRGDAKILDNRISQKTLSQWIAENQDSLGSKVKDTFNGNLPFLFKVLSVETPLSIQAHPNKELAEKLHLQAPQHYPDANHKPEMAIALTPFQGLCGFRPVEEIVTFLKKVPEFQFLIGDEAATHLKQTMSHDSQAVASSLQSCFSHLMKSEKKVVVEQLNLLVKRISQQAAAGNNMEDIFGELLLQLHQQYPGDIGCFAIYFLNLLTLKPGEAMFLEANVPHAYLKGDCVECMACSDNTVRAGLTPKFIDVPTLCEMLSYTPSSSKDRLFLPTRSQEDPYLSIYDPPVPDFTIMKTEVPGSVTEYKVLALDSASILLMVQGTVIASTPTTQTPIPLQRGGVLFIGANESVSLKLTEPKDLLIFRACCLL
# G6PDH counter – L. mesenteroides G6PDH inhibition counter-screen; Purified L. mesenteroides G6PDH, diaphorase/resazurin coupled fluorescence, 45 min; inhibition, % at 5 µM; actives 0.12% (n = 200,000); AID 1020; in the data active means inhibition above about 50%
# PMI act satM6P – increases human PMI activity with near-saturating mannose 6-phosphate; P34949; coupled PMI enzyme assay, resazurin fluorescence, 20 min; active compounds read high; 1 = untreated enzyme, 0 = substrate-free blank; actives 0.34% (n = 190,000); AID 1216; activation factor at 20 µM;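 active means activation factor of 2 or more at 20 µM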
#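 assay system = human phosphomannose isomerase with PGI, G6PDH, diaphorase coupling enzymes | quantity = 15 ng/mL PMI | incubation = enzyme reaction with compound 20 min at room temperature | medium = HEPES pH 7.4 buffer with MgCl2 and Tween-20 | compound dosing = one concentration, 20 µM, in 1% DMSO | measured by = Diaphorase-driven resazurin-to-resorufin fluorescence, excitation 544, emission 590 nm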
# Diaphorase inh – inhibits diaphorase or chemically oxidizes, flagging diaphorase assay artifacts | inhibition, % at 20 µM | actives 0.69% (n = 190,000) | AID 1217 | diaphorase resazurin-to-resorufin fluorescence, NADH, 16 min; bacterial (C. kluyveri) enzyme, not human;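 active means primary screen inhibition at 20 µM above a set limit, cut at about 50% in these data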;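 further: plate controls were DMSO with full reaction for no effect and wells lacking NADH for full effect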
#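 Assay system: diaphorase enzyme from Clostridium kluyveri; Input: enzyme working solution with 0.14 U/mL diaphorase; Timing: 16 min at room temperature; Technique: resorufin fluorescence, excitation 544 nm, emission 590 nm; Benchmarks: positive control minus NADH, DMSO neutral control.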
# Diaph act CS – diaphorase activation or chemical reduction counter-screen. activation factor at 20 µM. AID 1229. Diaphorase/resazurin coupled assay, resorufin fluorescence, 16 min; active compounds read high; 1 = vehicle wells, 0 = NADH-free wells. actives 0.005% (n = 190,000);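 active means diaphorase activity raised at least twofold by the compound at 20 µM; inactive means activation factor below 2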
#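 Test system: Clostridium kluyveri diaphorase, purified enzyme; input: enzyme 0.07 U/mL final; buffer or medium: 50 mM HEPES pH 7.4 with 4.542 mM MgCl2, 0.005% Tween 20; also added: 0.114 mM NADH and 0.1 mM resazurin, final amounts; schedule: 16 min enzyme reaction, ambient temperature; technique: fluorescence of resorufin, 544 nm excitation, 590 nm emission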
# Numbers without * were called inactive. Most compounds without a hit are left out; they make up all but 1.1% or so of the library.
SMILES,PMI act,G6PDH counter,PMI act satM6P,Diaphorase inh,Diaph act CS
CCCCNC(=O)Cn1c(-c2ccc(OC)cc2)noc1=O,1,0,0.9,18,0.8
Cc1sc2nc[nH]c(=S)c2c1-c1ccccc1,1,-8,1.1,82*,0.2
O=C(Nc1cc(C(=O)N2CCOCC2)ccc1N1CCCC1)c1cccs1,1.7,1,2.1*,3,1
CCN(CC)S(=O)(=O)c1cccc(-c2n[nH]c(=S)n2/N=C/c2ccc(OC)cc2)c1,0.8,6,0.8,78*,0.2
CC1CCCCC1NC(=O)COC(=O)c1c2c(nc3ccccc13)/C(=C/c1ccco1)CC2 (stereo unspecified),1.7,9,2*,38,0.6
CCCCC(CC)CNC(=O)C(Cc1ccccc1)NS(=O)(=O)c1ccc2c(c1)CCC(=O)N2 (stereo unspecified),1,-3,1,18,0.8
Cc1ccc2sc(C)[n+](CCO)c2c1,1.1,-2,1.1,7,0.9
Cc1ccc(C)c2nc(N3CCCC3)c(C#N)cc12,1.1,0,2*,18,0.8
O=[N+]([O-])c1ccccc1/C=C/C=N/n1c(-c2ccco2)n[nH]c1=S,0.9,1,0.9,81*,0.2
COC(=O)c1cc(NC(=O)c2ccccc2)c(=O)oc1C/C=N\OCc1ccc(Cl)cc1Cl,1.3,7,1.5,10,0.9
CCOc1ncccc1C(=O)N(C)CC(=O)Nc1ccccc1SC,1,-3,1,14,0.9
CCN(CC)C(=O)c1ccc2nc(-c3ccccc3)c(-c3ccccc3)nc2c1,0.9,7,0.9,17,0.8
CCC(C)NC(=O)Nc1ccc(Br)cc1 (stereo unspecified),0.9,4,1,8,0.9
O=C(COc1ccccc1)Nc1nc(-c2cccs2)cs1,0.9,-3,0.9,28,0.7
O=C1c2cccc3c(N4CCCCC4)ccc(c23)C(=O)N1c1cccc(O)c1,0.9,8,1,60*,0.4
Cc1ccc(C)c(NC(=O)CN(C)C(=O)c2cc3ccccc3o2)c1,1.1,5,1,5,0.9
O=C(NCCCO)c1ccc2nc(-c3ccco3)c(-c3ccco3)nc2c1,1.4,33,1.1,43,0.6
O=C(Cc1ccc(F)cc1)N1CCC(N2CCC(C(=O)N3CCOCC3)CC2)CC1,0.9,9,1,12,0.9
Cc1ccc(/C=N/n2c(-c3cccs3)n[nH]c2=S)cc1,0.9,3,1,43,0.6
O=C(CSc1ccc(-c2ccccn2)nn1)c1ccccc1,1.1,2,1.2,-1,1
C(=N\Nc1ccccc1)/c1ccc(N2CCOCC2)cc1,1.3,6,2.2*,12,0.9
CC(C)(C)c1nc(S(=O)(=O)c2ccc(Cl)cc2)c(N2CCOCC2)o1,1.6,7,2.1*,2,1
Cc1cc[n+](C2=C([O-])c3ccccc3C(=O)/C2=N\S(=O)(=O)c2cccs2)cc1C,1.1,54*,0.6,14,0.9
Oc1c(CN2CCOCC2)ccc2ccccc12,0.5,60*,0.3,41,0.6
CCOC(=O)c1sc2nc(C(C)C)c3c(c2c1N)CC(C)(C)OC3,1.1,5,1,55*,0.5
COc1ccc(C(=O)c2c(C(F)(F)F)oc3c2C(=O)c2ccccc2C3=O)cc1,1.5,54*,2*,7,0.9
Cc1ccc(-n2c(O)c(C=Nc3ccccc3-c3n[nH]c(=S)[nH]c3=O)c3ccccc3c2=O)c(C)c1,0.9,-1,0.8,72*,0.3
CC(=O)c1ccc(NC(=O)C(=O)c2cn(CC(=O)N3CCCCC3)c3ccccc23)cc1,1,-19,1,-1,1
COc1cc(-c2csc(CCn3nc(C)cc3C)n2)cc(OC)c1OC,0.9,2,1,2,1
COc1ccc2c(c1)cc(C)c1nnc(SCC(=O)N3CCN(C(=O)c4ccco4)CC3)n12,1,6,0.9,28,0.7
